An excerpt weighted towards active compounds, which were near 1.9% of everything screened.
SR-BI HDL uptake = blocks mouse SR-BI lipid uptake from DiI-HDL. Q61009. ldlA[mSR-BI] CHO cells, DiI-HDL uptake fluorescence, 3 h. inhibition, % at 12.5 µM. hit rate 0.96% among 320,000;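 active means mean replicate inhibition of at least 70% and a set share of replicates each scoring 70 or more; inconclusive means meets just one of the two criteria; inactive means fails both criteria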;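 further: 0% = median of neutral control wells and 100% = median of positive control wells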
SR-BI uptake up = SR-BI HDL lipid transfer activation; CHO ldlA[mSR-BI] cells, DiI-HDL uptake fluorescence, 3 h; 100 = double the neutral-control signal; activation, % at 12.5 µM; hit rate 0.096% among 320,000;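 active means mean replicate activation of at least 60% and every replicate at or above 60%; inconclusive means mean or all-replicate condition met, but not both; inactive means mean below 60% and not all replicates reaching 60%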;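 further: 0% = median plate neutral-control signal and 100% = twice that signal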
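Test system: SR-BI-overexpressing, LDLR-lacking CHO cells; Medium: Ham's F12 with 0.5% BSA, HEPES 25 mM, pH 7.4; Schedule: 3 h, 37 °C; Technique: bottom-read fluorescence, 550/595 nm.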
Rtt109 HAT inh = blocks Candida albicans Rtt109/Vps75 acetyltransferase activity; hit rate 0.16% among 330,000; inhibition, % at 34.9 µM; Q5AAJ8; purified Rtt109/Vps75, ThioGlo CoA-SH fluorescence, 4 h; AID 540336;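 active means inhibition of at least 50% in every replicate; inconclusive means best replicate reaches 50% inhibition but some replicates fall short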
Target sequence (Q5AAJ8 whole entry, looked up): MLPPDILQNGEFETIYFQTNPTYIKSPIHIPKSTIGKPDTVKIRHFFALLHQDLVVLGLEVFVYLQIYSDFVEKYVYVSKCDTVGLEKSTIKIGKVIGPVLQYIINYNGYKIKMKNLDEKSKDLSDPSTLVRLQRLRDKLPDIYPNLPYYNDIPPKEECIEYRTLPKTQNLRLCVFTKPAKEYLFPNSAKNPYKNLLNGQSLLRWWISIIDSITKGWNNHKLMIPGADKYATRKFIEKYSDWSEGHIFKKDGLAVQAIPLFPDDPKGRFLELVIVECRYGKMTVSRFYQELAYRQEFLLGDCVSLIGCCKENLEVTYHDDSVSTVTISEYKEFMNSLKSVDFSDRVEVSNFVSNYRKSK
Glyco luc inh = blocks N-linked glycosylation in D54 reporter cells; D54 ERlucT glycosylation luciferase reporter, 24 h; percent of 100 nM tunicamycin response; reporter increase, % at 12.5 µM; hit rate 0.23% among 360,000; AID 588692;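 active means mean luciferase reporter signal, scaled so untreated is 0 and the glycosylation-blocking control 100, at or above a set limit in every replicate; inconclusive means mean reaches the limit but not every replicate does; inactive means mean below the limit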;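 further: luciferase carries N-glycosylation sites so blocking glycosylation raises the light; 0% = median of neutral control wells and 100% = median of 100 nM tunicamycin wells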
PglD inh = PglD (C. jejuni) enzyme inhibition. inhibition, % at 12.5 µM. hit rate 0.098% among 360,000. purified PglD enzyme, DTNB colorimetric CoA detection; in the data active means inhibition above about 16%, passing the limit was not always enough; inconclusive means no clear call, values can overlap the other calls
HIV Env fusion = inhibitors of HIV Env-mediated cell fusion. HeLa-JRFL Env/CEM21 cell fusion, luciferase. inhibition, % at 12.3 µM. hit rate 1.1% among 360,000;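 active means mean replicate inhibition score of at least 50 and every replicate individually at or above 50; inconclusive means only one of the two criteria met; inactive means mean below 50 and not all replicates reaching 50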;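 further: 0% = plate neutral controls and 100% = maraviroc near 300 nM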
Active calls of the source: *; ? = inconclusive; . = no result shown; [ ] = another dose, or the depositor's remark.

SMILES	SR-BI HDL uptake	SR-BI uptake up	Rtt109 HAT inh	Glyco luc inh	PglD inh	HIV Env fusion
COc1cc(OC)c(NC(=O)c2c(-c3ccccc3)noc2C)cc1Cl	67	-67	1	1	-2	-8
COc1ccccc1Nc1cc(C(=O)NC2CCCC2)c2ccccc2n1	66	-66	-3	4	3	0
COc1ccc(OCC(=O)Nc2ccc(S(=O)(=O)Nc3cc(C)on3)cc2)cc1	-21	21	-2	0	0	-6
CCN1CCN(C(=O)c2cc3c(=O)n(C)c4ccccc4c3n2C)CC1	-11	11	27	-1	1	-47
CCOC(=O)c1c(NC(=O)C2CCCN2S(=O)(=O)c2cccc3nsnc23)sc(C)c1C (centres undefined)	.	.	4	-4	1	64*
C/C=C/c1ccc([C@H]2[C@@H](CO)N3CCCCN(S(=O)(=O)c4cccc(C)c4)C[C@@H]23)cc1	.	.	.	.	10	.
COc1ccc(CCNC(=S)N2CCC(C(=O)c3ccc(F)cc3)CC2)cc1OC	80*	-80	12	-6	-1	21
CC(=O)n1c2ccccc2c2ccccc21	-10	10	-3	1	-2	-35
Cc1ccccc1C(=O)N1CCN(c2ccc(NC(=O)c3ccccc3[N+](=O)[O-])cc2)CC1	78*	-78	7	-6	.	17
O=C(O)COc1ccccc1O	1	-1	60*	-2	-3	-20
O=C(c1ccncc1)N1C[C@@H]2[C@H](c3ccccc31)[C@H](CO)N2C(=O)Nc1ccccc1Cl	.	.	.	.	-2	.
Cc1noc(C)c1NC(=O)NCC[C@@H]1CC[C@H](NC(=O)Nc2cccc(F)c2)[C@H](CO)O1	.	.	.	.	2	19[16.7 µM]
COCCCn1c(SCc2ccc(OC)cc2)nc2cc(OC)c(OC)cc2c1=N	21	-21	2	-1	-4	57*
CN(C)C(=O)[C@H]1[C@H](CO)[C@H]2Cn3c(ccc(-c4cncnc4)c3=O)[C@H]2N1Cc1ccccc1F	.	.	.	.	-1	.
Cc1onc(-c2ccccc2)c1C(=O)OCCOc1cccc(Cl)c1	-7	7	1	12	6	75*
Cc1noc(C)c1S(=O)(=O)N(C)C[C@@H]1OCCCC[C@H](C)Oc2ccc(NC(=O)c3ccccc3)cc2C(=O)N([C@@H](C)CO)C[C@H]1C	.	.	.	.	-2	-7[16.7 µM]
O=C1C(NS(=O)(=O)c2ccccc2)=C(N2CCN(c3ccc(F)cc3)CC2)C(=O)c2ccccc21	87*	-87	4	-2	6	1
CSc1ccc(CN2CCC2(C)C(=O)Nc2cccc(NS(C)(=O)=O)c2)cc1 (centres undefined)	.	.	.	4	-2	76*
Cc1ccc(CSCCNC(=O)CN(c2cccc([N+](=O)[O-])c2)S(C)(=O)=O)cc1	-3	3	3	-2	.	55*
C[C@@H]1CN([C@@H](C)CO)C(=O)Cc2cc(NS(=O)(=O)c3ccc(Cl)cc3)ccc2O[C@H]1CN(C)Cc1ccc(Cl)c(Cl)c1	.	.	.	.	-2	83*[16.7 µM]
CC(C)NC(=O)Nc1ccc2c(c1)C(=O)N([C@@H](C)CO)C[C@@H](C)[C@@H](CN(C)C(=O)Nc1ccc(C(F)(F)F)cc1)OCCCC[C@@H](C)O2	.	.	.	.	-5	79*[16.7 µM]
O=C([C@@H]1[C@@H](CO)[C@@H]2Cn3c(ccc(C4=CCCC4)c3=O)[C@@H]2N1CC1CC1)N1CCCCC1	.	.	.	.	-2	-8[16.7 µM]
COc1ccc(C(C(=O)NC2CCCCC2)N(C(=O)CCl)c2ccc(OC)cc2)cc1 (centres undefined)	6	-6	6	10	-3	.
COc1ccccc1S(=O)(=O)N[C@@H]1CC[C@@H](CCNC(=O)C2CC2)O[C@@H]1CO	.	.	.	.	-1	7[16.7 µM]
CCn1c2ccccc2c2cc(NC(=O)CSc3nnc(-c4cccc(OC)c4)n3N)ccc21	48	-48	1	4	0	135*
Cn1cc(-c2ccc(Cl)cc2)cc(C#N)c1=O	23	-23	-14	2	.	-28
C[C@H]1CN([C@@H](C)CO)C(=O)Cc2cc(N(C)C)ccc2O[C@H]1CN(C)Cc1ccc(Cl)c(Cl)c1	.	.	.	.	.	58*[16.7 µM]
CCN(CC)CC(C)(C)C(=O)/C=C/c1ccc(/C=C/C(=O)C(C)(C)CN(CC)CC)cc1	-4	4	6	-19	.	55*
CCS(=O)(=O)N1CCC(c2nc(-c3ccc(C(F)(F)F)cc3)no2)CC1	-4	4	4	1	-1	56*
COc1ccc(/C=N/NC(=O)COc2ccc(Cl)cc2Cl)cc1Cn1nc(C)cc1C	33	-33	54*	0	.	-9

Screening results deposited in PubChem by Broad Institute.
